Jurkat NFkB inh – inhibitors of induced NF-kB luciferase reporter, primary screen, TCR NF-kB activation inhibitor project, cell-based, luminescence, uHTS; Jurkat, PMA/ionomycin-induced NF-kB luciferase reporter; inhibition, % at 4 µM; 330,000 tested, 0.53% active; in the data active means inhibition above about 50%
CRFBP-R2 block – antagonists of CRF-BP/CRF-R2 complex, primary screen, cell-based, HEK293, calcium dye fluorescence, uHTS. CRF-induced calcium fluorescence. inhibition, % at 11.8 µM. 350,000 tested, 0.59% active. AID 588475, 2011;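 active means inhibition of the ligand-induced calcium signal above about 50% at the single tested concentration, limit read from the data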
XBP1 UPR activ – activators of adaptive XBP1 UPR arm, primary screen, cell-based, CHO-XBP1 luciferase reporter, luminescence, uHTS; IRE1-XBP1 UPR activation; percent of tunicamycin response, DMSO as zero; activation, % at 20 µM; 330,000 tested, 0.33% active; AID 463104, 2010;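 active means versus positive control, 20 µM dose yields 30% or more activation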;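 further: 100% = tunicamycin at 10 µg/mL and 0% = DMSO only wells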
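Material: CHO cell line with stable XBP1 luciferase reporter; schedule: 16-18 h cell attachment at 37 °C, then 6 h compound exposure; signal: glow luminescence from Steady-Glo reagent; medium: serum-containing F12 medium, 10% FBS; benchmarks: tunicamycin 10 µg/mL and vehicle-only wells; read-out: percent activation relative to tunicamycin reference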
697 NFkB inh – inhibitors of PMA/ionomycin-induced NF-kB reporter, 697 cells, primary screen, B-cell NF-kB inhibitor project, cell-based, luminescence, uHTS; 697 B-cell NF-kB luciferase reporter, 16 h; inhibition, % at 4 µM; 330,000 tested, 0.33% active; in the data active means inhibition above about 35%
CHOP UPR activ – activators of apoptotic CHOP UPR arm, primary screen, cell-based, CHO-CHOP luciferase reporter, luminescence, uHTS. 330,000 tested, 0.34% active. activation, % at 10 µM. UPR activation; percent of tunicamycin response over DMSO baseline;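 active means at 10 µM dose, activation of 40% or more, normalized to positive control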;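 further: 100% = tunicamycin at 10 µg/mL and 0% = DMSO alone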
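Assay system: CHO-CHOP cells, stable luciferase reporter of PERK-eIF2a-CHOP signalling / Buffer or medium: F12 plus 10% serum / Compound dosing: one dose, 10 µM in 0.5% DMSO / Times: 6 h compound treatment, 37 °C / Technique: luciferase luminescence / Read-out: % reporter activation, DMSO baseline versus tunicamycin full activation / Benchmarks: tunicamycin and DMSO controls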
Jurkat NFkB conf – PMA/ionomycin-induced NF-kB reporter inhibitors, Jurkat retest, confirmation, T-cell NF-kB inhibitor project, cell-based, luminescence, single concentration; shares compounds with Jurkat NFkB inh; Jurkat NF-kB luciferase, 16 h; inhibition, % at 4 µM; 2,700 tested, 27% active;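 active means inhibition reaching about 45% at 4 µM in either replicate, limit read from the data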;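 further: plate controls were PMA/ionomycin stimulated DMSO wells for no effect and unstimulated DMSO wells for full effect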
* = called active by the depositor. Shown are actives, neighbours in structure and some others; about 1.8% of the full set was active somewhere.

Screening COc1ccccc1-c1cc(C(=O)Nc2cc(C)nn2-c2ccccc2)no1 returned Jurkat NFkB inh 60.5*, CRFBP-R2 block 16.3, XBP1 UPR activ 1.2, 697 NFkB inh -50.5, CHOP UPR activ 0.2 and Jurkat NFkB conf 32.4.
Screening Cc1cccc(-n2ncc3c(N4CC(C)CC(C)C4)ncnc32)c1 (centres undefined) returned Jurkat NFkB inh -166.4, CRFBP-R2 block -25.4, XBP1 UPR activ 0.8, 697 NFkB inh -198.7, CHOP UPR activ 10.5 and Jurkat NFkB conf -106.7.
`Oc1ccc(C2=NNC(=NCc3ccc4c(c3)OCO4)SC2)c(O)c1` gave Jurkat NFkB inh 52.4*, CRFBP-R2 block -9.6, XBP1 UPR activ 6.0, 697 NFkB inh -50.9, CHOP UPR activ 4.0 and Jurkat NFkB conf 15.7.
Screening CN(Cc1c(F)cccc1Cl)C(=O)C1=CC=CN2CCS(=O)(=O)N=C12 returned Jurkat NFkB inh 4.6, CRFBP-R2 block -2.8, XBP1 UPR activ 0.4, 697 NFkB inh 5.1 and CHOP UPR activ 1.4.
Screening O=S(=O)(O)c1cccc2c(N=Nc3ccc(O)c4ncccc34)cccc12 returned CRFBP-R2 block 7.6.
`Cc1cc(N/N=C/c2ccc(O)cc2O)nc(-n2nc(C)cc2C)n1` gave CRFBP-R2 block -32.3.
CN1C(=O)C2(OCCCO2)c2ccccc21 was read as Jurkat NFkB inh 11.0, CRFBP-R2 block 4.0, XBP1 UPR activ -2.4, 697 NFkB inh 19.7 and CHOP UPR activ 1.9.
For CC(=O)c1ccc(S(=O)(=O)N2CCN(C(=O)CCC3CCCC3)CC2)cc1 the results were Jurkat NFkB inh -2.0, CRFBP-R2 block 4.0, XBP1 UPR activ -0.9, 697 NFkB inh -13.5 and CHOP UPR activ -1.2.
CSc1nnc2sc3cc(C)ccc3n12 was read as CRFBP-R2 block -29.5.
COc1cc2c(c(OC)c1OC)-c1ccc(OC)c(=O)cc1[C@@H](N(C)CC#CCO)CC2 was read as Jurkat NFkB inh 62.7*, CRFBP-R2 block 3.9, XBP1 UPR activ 6.0, 697 NFkB inh -243.9, CHOP UPR activ 2.1 and Jurkat NFkB conf 61.7*.
Screening CC(=O)c1cccc(NC(=S)NC(=O)c2ccc(Br)cc2)c1 returned Jurkat NFkB inh 91.3*, CRFBP-R2 block -22.1, XBP1 UPR activ 2.1, 697 NFkB inh -108.6, CHOP UPR activ 4.5 and Jurkat NFkB conf 18.2.
COc1ccc(/C=N\NC(=O)c2ccccc2F)cc1COc1ccc(F)cc1F was read as Jurkat NFkB inh 61.2*, CRFBP-R2 block 15.6, XBP1 UPR activ 14.6, 697 NFkB inh -6.3, CHOP UPR activ 1.2 and Jurkat NFkB conf 43.7.
`Cc1c(C(=O)Nc2ccccc2)csc1-c1ccccc1` gave Jurkat NFkB inh -265.7, CRFBP-R2 block 42.7, XBP1 UPR activ -1.6, 697 NFkB inh 5.6, CHOP UPR activ 2.7 and Jurkat NFkB conf -195.2.
`N#CC1=C(N)SC(N)=C(C#N)C1c1ccnc2ccccc12` gave Jurkat NFkB inh -15.6, CRFBP-R2 block 20.3, XBP1 UPR activ -0.5, 697 NFkB inh -8.3 and CHOP UPR activ -1.4.
For CC[n+]1c(/C=C/c2c[nH]c3ccccc23)ccc2cc(C)ccc21 the results were Jurkat NFkB inh 93.2*, CRFBP-R2 block -303.1, XBP1 UPR activ 16.1, 697 NFkB inh -59.1, CHOP UPR activ 20.7 and Jurkat NFkB conf 30.5.
O=C(O)/C=C/c1cn(-c2ccccc2)nc1-c1cc2ccccc2oc1=O was read as Jurkat NFkB inh -164.2, CRFBP-R2 block 9.9, XBP1 UPR activ 0.2, 697 NFkB inh -154.4, CHOP UPR activ 3.3 and Jurkat NFkB conf -95.3.
`CCCCn1cnc2c(sc3nc4c(cc32)CSC(C)(C)C4)c1=O` gave Jurkat NFkB inh -150.1, CRFBP-R2 block 0.3, XBP1 UPR activ 0.9, 697 NFkB inh -129.5, CHOP UPR activ 4.1 and Jurkat NFkB conf -78.0.
CC1=C(C(N)=O)C(c2ccccc2[N+](=O)[O-])n2ncnc2N1 (centres undefined) was read as Jurkat NFkB inh 10.7, CRFBP-R2 block 12.8, XBP1 UPR activ 4.8, 697 NFkB inh 5.9 and CHOP UPR activ -0.2.
For Cc1ccc(S(=O)(=O)NCc2ccccn2)c(C)c1C the results were Jurkat NFkB inh -19.7, CRFBP-R2 block 12.3, XBP1 UPR activ -3.8, 697 NFkB inh -40.7 and CHOP UPR activ -2.6.
Screening Oc1ccc(C=NNc2nc3ccccc3s2)c(O)c1 returned CRFBP-R2 block -17.4.
For O=C(NC1CCN(Cc2ccccc2)CC1)c1ccc(S(=O)(=O)NCc2ccco2)cc1 the results were Jurkat NFkB inh 51.3*, CRFBP-R2 block -6.0, XBP1 UPR activ -2.2, 697 NFkB inh -33.5, CHOP UPR activ 0.0 and Jurkat NFkB conf 10.0.
`C[C@H](O)Cc1cn(-c2cc3cc(C#Cc4ccsc4)ccc3oc2=O)nn1` gave Jurkat NFkB inh 5.5, CRFBP-R2 block 5.8, XBP1 UPR activ 5.9, 697 NFkB inh 10.7 and CHOP UPR activ 1.2.
Screening COc1cccc(CC(NC(C)=O)C(=O)NC2CCN(S(=O)(=O)c3ccc(NC(C)=O)cc3)CC2)c1OC (centres undefined) returned Jurkat NFkB inh 8.9, CRFBP-R2 block 5.3, XBP1 UPR activ -6.9, 697 NFkB inh 19.2 and CHOP UPR activ 2.1.
CCOc1ccc(N(CC(=O)Nc2ccccc2C)S(=O)(=O)c2c(C)noc2C)cc1 was read as Jurkat NFkB inh 58.4*, CRFBP-R2 block -19.7, XBP1 UPR activ 0.2, 697 NFkB inh -62.0, CHOP UPR activ -2.0 and Jurkat NFkB conf 45.8*.
Screening CCCCCOc1ccc(Br)cc1/C(C)=N/NC1=NCCN1 returned Jurkat NFkB inh 63.1*, CRFBP-R2 block -15.6, XBP1 UPR activ 16.4, 697 NFkB inh -23.3, CHOP UPR activ 2.5 and Jurkat NFkB conf 32.2.
`O=C1CC(c2ccccc2)Cc2nc(N3CCc4ccccc43)ncc21` (centres undefined) gave Jurkat NFkB inh 7.7, CRFBP-R2 block -12.8, XBP1 UPR activ -1.7, 697 NFkB inh 1.1 and CHOP UPR activ -1.0.
`CCc1ccc(NC(=O)c2cnn(-c3ccccc3)c2C2CCNCC2)cc1` gave Jurkat NFkB inh -5.0, CRFBP-R2 block 25.6, XBP1 UPR activ 3.6, 697 NFkB inh -16.3 and CHOP UPR activ -0.4.
